Results on 20 compounds are retold here after ChEMBL document CHEMBL4400576, “Identification of Pyrazolo[1,5-a]pyridine-3-carboxamide Diaryl Derivatives as Drug Resistant Antituberculosis Agents” (ACS Med Chem Lett, 2019).

Data set [1] concerns Mycobacterium tuberculosis. In words: Antibacterial activity against Mycobacterium tuberculosis H37Rv after 7 days by microplate alamar blue assay. The settings on record: 168 h. It is filed as functional. A digest of the protocol:
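MIC against H37Rv by MABA. Primary screen run at 0.02 to 5 μg/mL. Compounds retested at 0.002 to 0.5 μg/mL.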
(Resazurin is reduced to fluorescent resorufin, in cell work by metabolically active cells.)

The nature of data set [2]: Selectivity index, ratio of IC50 for African green monkey Vero cells to MIC>=90 for Mycobacterium tuberculosis H37Rv. It is filed as toxicity. The settings on record: read-out: Selectivity Index. In short, it runs like this: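 SI is Vero cell IC50 divided by MABA MIC against H37Rv, with MIC tested at 0.002 to 0.5 μg/mL.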
The subject of another data set is Vero. In words: Cytotoxicity against African green monkey Vero cells measured after 72 hrs by CellTiter 96 aqueous non-radioactive cell proliferation assay. It is filed as cell-based. The conditions noted are these: Chlorocebus sabaeus. A digest of the protocol: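 Vero cells were exposed to compound, and cytotoxicity was reported as IC50 in µg/mL.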
Data set [3] can be described thus: Tmax in Sprague-Dawley rat at 10 mg/kg, po by LC-MS/MS analysis. It counts as ADME, organism-based. The conditions noted are these: in vivo. A digest of the protocol:
(§1)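 Rats received a single dose of compound, either intravenously at 2.5 mg/kg or orally at 10 mg/kg, in separate arms. Plasma parameters were AUC0-∞ (h*µg/L), Cmax (µg/L), Tmax, T1/2 and MRT (h). Oral bioavailability F (%) was derived from the oral and intravenous arms.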

Data set [4] can be described thus: Cmax in Sprague-Dawley rat at 2.5 mg/kg, iv by LC-MS/MS analysis. It is filed as ADME, organism-based. Further details: dose 2.5 mg/kg, route intravenous. The conditions noted are these: in vivo. A digest of the protocol: as §1
The nature of data set [5]: Half life in Sprague-Dawley rat at 2.5 mg/kg, iv by LC-MS/MS analysis. It is filed as ADME, organism-based. The settings on record: in vivo. A digest of the protocol: as §1
Data set [6] in a line: Oral bioavailability in Sprague-Dawley rat at 10 mg/kg by LC-MS/MS analysis. It is filed as ADME, organism-based. The conditions noted are these: in vivo. In short, it runs like this: as §1
A short description of data set [7]: AUC (0 to infinity) in Sprague-Dawley rat at 2.5 mg/kg, iv by LC-MS/MS analysis. It counts as ADME, organism-based. Further details: dose 2.5 mg/kg, route intravenous, time infinity. The conditions noted are these: in vivo. In short, it runs like this: as §1
Data set [8] can be described thus: MRT (0 to infinity) in Sprague-Dawley rat at 2.5 mg/kg, iv by LC-MS/MS analysis. The settings on record: in vivo. It is filed as ADME, organism-based. In short, it runs like this:
as §1

A short description of data set [9]: Cmax in Sprague-Dawley rat at 10 mg/kg, po by LC-MS/MS analysis. Further details: dose 10 mg/kg, route oral. The settings on record: in vivo. It is filed as ADME, organism-based. A digest of the protocol: as §1
A short description of data set [10]: AUC (0 to infinity) in Sprague-Dawley rat at 10 mg/kg, po by LC-MS/MS analysis. The conditions noted are these: in vivo. Further details: dose 10 mg/kg, route oral, time infinity. It is filed as ADME, organism-based. A digest of the protocol: as §1
Data set [11] can be described thus: MRT (0 to infinity) in Sprague-Dawley rat at 10 mg/kg, po by LC-MS/MS analysis. It counts as ADME, organism-based. The conditions noted are these: in vivo. A digest of the protocol:
as §1

Data set [12] can be described thus: Tmax in Sprague-Dawley rat at 2.5 mg/kg, iv by LC-MS/MS analysis. It counts as ADME, organism-based. The settings on record: in vivo. A digest of the protocol:
as §1

Data set [13] in a line: Half life in Sprague-Dawley rat at 10 mg/kg, po by LC-MS/MS analysis. It is filed as ADME, organism-based. The conditions noted are these: in vivo. A digest of the protocol:
as §1

Converted amounts (≈) assume the structure as drawn. A value given as a limit tells only on which side of the number the result lay.

By MIC90 is commonly meant an inhibitory concentration at the 90% level, which refers to growth in some studies and to a panel of isolates in others. For the compound `COc1ccn2nc(C)c(C(=O)NCc3nnc(-c4ccc(OC(F)(F)F)cc4)o3)c2c1`, the MIC90 in data set [1] is more than 5 µg/mL.
The term IC50 denotes the concentration that gives 50% inhibition. As for `COc1ccn2nc(C)c(C(=O)NCc3ccc(-c4ccc(OC(F)(F)F)cc4)c(OC)c3)c2c1`, the selectivity ratio in data set [2] came out at 1680. Moreover, the IC50 with Vero stood at 11.8 µg/mL (≈ 24.3 µM).
The compound `COc1ccn2nc(C)c(C(=O)NCc3ncc(-c4ccc(OC(F)(F)F)cc4)[nH]3)c2c1` displayed an MIC90 in data set [1] of more than 5 µg/mL.
In data set [1], `COc1ccn2nc(C)c(C(=O)NCc3ccc(-c4ccc(OC(F)(F)F)cc4)cc3C)c2c1` gave an MIC90 of 0.57 µg/mL (≈ 1.21 µM).
As for `COc1ccn2nc(C)c(C(=O)NCc3ccc(-c4ccc(OC(F)(F)F)cc4)cc3F)c2c1`, the selectivity ratio in data set [2] was more than 7140. Besides, the IC50 in the data set with Vero is more than 50 µg/mL.
For the compound `COc1ccn2nc(C)c(C(=O)NCc3ccc(-c4ccc(OC(F)(F)F)cc4)c(C(F)(F)F)c3)c2c1`, the selectivity ratio in data set [2] was determined as 402. Besides, the half-maximal inhibitory concentration (IC50) in the data set with Vero stood at 11.6 µg/mL (≈ 22.2 µM).
For `COc1ccn2nc(C)c(C(=O)NCc3ccc(-c4ccc(OC(F)(F)F)cc4)cc3OC)c2c1`, in [1], the MIC90 was found to be 0.28 µg/mL (≈ 0.577 µM).
In the case of `COc1ccn2nc(C)c(C(=O)NCc3ccc(-c4ccc(OC(F)(F)F)cc4)s3)c2c1`, the selectivity ratio in data set [2] was more than 25000. Besides, the IC50 in the data set with Vero was more than 50 µg/mL.
Taken in the same sequence, the figures for `COc1ccn2nc(C)c(C(=O)NCc3ccc(-c4ccc(OC(F)(F)F)cc4)nc3)c2c1` were 535 and 28.4 µg/mL (≈ 62.2 µM).
`COc1ccn2nc(C)c(C(=O)NCc3ncc(-c4ccc(OC(F)(F)F)cc4)o3)c2c1`: the MIC90 in [1] turned out to be 1.96 µg/mL (≈ 4.39 µM).
For the compound `COc1ccn2nc(C)c(C(=O)NCc3cn(-c4ccc(OC(F)(F)F)cc4)nn3)c2c1`, the MIC90 in data set [1] was more than 5 µg/mL.
The same measure, in the same setting: with `COc1ccn2nc(C)c(C(=O)NCc3cnc(-c4ccc(OC(F)(F)F)cc4)s3)c2c1` the figure was 0.53 µg/mL (≈ 1.15 µM); with `COc1ccn2nc(C)c(C(=O)NCc3ccc(-c4ccc(OC(F)(F)F)cc4)cc3C(F)(F)F)c2c1`, more than 5 µg/mL.
One may read the Tmax as the time from dosing to the highest level. By Cmax is commonly meant the maximum level reached in the sampled fluid or tissue. A word on the half-life: it is the time in which the quantity being followed falls by half. As usually defined, the bioavailability is the share of a dose that reaches the circulation, judged against a reference dose that is usually intravenous. In general, AUC(0-inf) refers to the area under the concentration-time curve extrapolated to infinity. One may read the MRT inf as the average time that molecules of a dose stay in the body. For `COc1ccn2nc(C)c(C(=O)NCc3ccc(-c4ccc(OC(F)(F)F)cc4)cn3)c2c1`, the values for the time to peak (Tmax) in data set [3] and in data set [12] were 4.67 h and 4.8 min, respectively. For the same compound, the selectivity ratio in data set [2] is more than 25000. The highest concentration (Cmax) in data set [4] is 4150 ng/mL; in [9], 1430 ng/mL. The half-life was 3.49 h in data set [5] and 5.1 h in data set [13]. For the same compound, the 50% inhibitory concentration (IC50) with Vero is more than 50 µg/mL. The same compound returned a bioavailability in data set [6] of 41%. In addition, the AUC(0-inf) in [7] was 9000 ng·h/mL; in [10], 15600 ng·h/mL. The mean residence time (MRT inf) was 4.02 h in [8] and 8.21 h in data set [11].
As for `COc1ccn2nc(C)c(C(=O)NCc3ccc(-c4ccc(OC(F)(F)F)cc4)c(F)c3)c2c1`, the selectivity ratio in data set [2] was more than 25000. In addition, the IC50 in the data set on Vero is more than 50 µg/mL.
Taken in the same sequence, the figures for `COc1ccn2nc(C)c(C(=O)NCc3ccc(-c4ccc(OC(F)(F)F)cc4)c(C)c3)c2c1` were 242 and 3.15 µg/mL (≈ 6.71 µM).
`COc1nc2ccc(Br)cc2cc1[C@@H](c1ccccc1)[C@@](O)(CCN(C)C)c1cccc2ccccc12` [BEDAQUILINE]: in [1], the MIC90 was in the range of 0.02 to 0.03 µg/mL (≈ 0.036 to 0.054 µM). Also, the selectivity ratio in data set [2] is more than 500. For the same compound, the IC50 in the data set with Vero is more than 10 µg/mL.
In [1], `NNC(=O)c1ccncc1` [ISONIAZID] yielded an MIC90 of 0.239 to 0.48 µg/mL (≈ 1.74 to 3.5 µM).
For the compound `CC(=O)NC[C@H]1CN(c2ccc(N3CCOCC3)c(F)c2)C(=O)O1` [LINEZOLID], the MIC90 in data set [1] lay in the range of 1.25 to 3.27 µg/mL (≈ 3.72 to 9.69 µM).
As to `CO[C@H]1/C=C/O[C@@]2(C)Oc3c(C)c(O)c4c(O)c(c(/C=N/N5CCN(C)CC5)c(O)c4c3C2=O)NC(=O)/C(C)=C\C=C\[C@H](C)[C@H](O)[C@@H](C)[C@@H](O)[C@@H](C)[C@H](OC(C)=O)[C@@H]1C` [RIFAMPIN], the selectivity ratio in [2] was more than 12500. The IC50 in the data set on Vero is more than 100 µg/mL.
